Reference: ChEMBL document CHEMBL1828506, “New fluorine-containing hydrazones active against MDR-tuberculosis” (Eur J Med Chem, 2011)
Values after ≈ are worked out from the molar mass of the structure shown.

Tests used:
Mycobacterium avium [1] = experiment: Antimycobacterial activity against Mycobacterium avium CNTC 330/88 after 21 days; format: functional; details: CNTC 330/88, 504 h
Mycobacterium kansasii [2] = experiment: Antimycobacterial activity against Mycobacterium kansasii CNTC My 235/80 after 21 days; format: functional; details: CNTC My 235/80, 504 h
Mycobacterium kansasii [3] = experiment: Antimycobacterial activity against Mycobacterium kansasii CNTC 6509/96 after 7 days; format: functional; details: CNTC 6509/96, 168 h
Mycobacterium kansasii [4] = experiment: Antimycobacterial activity against Mycobacterium kansasii CNTC 6509/96 after 21 days; format: functional; details: CNTC 6509/96, 504 h
PBMC = experiment: Cytotoxicity against human PBMC measured after overnight incubation by MTT assay; format: cell-based
Outline: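 Freshly prepared human PBMC in phenol-red-free RPMI-1640 with 10% FCS, 2 mM L-glutamine and gentamycin, 2.0 × 10⁵ cells per well. After 24 h at 37 °C, overnight compound exposure in serum-free medium. MTT for 4 h, formazan in DMSO, OD540 minus OD620. % cytotoxicity versus controls; IC50 from dose-response curves. Two independent experiments.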

Mycobacterium kansasii [5] = experiment: Antimycobacterial activity against Mycobacterium kansasii CNTC My 235/80 after 7 days; format: functional; details: CNTC My 235/80, 168 h
[6] = system: Mycobacterium tuberculosis; experiment: Antimycobacterial activity against Mycobacterium tuberculosis H37Rv ATCC 27294 after 28 days by colony forming unit determination; format: functional; details: H37Rv ATCC 27294, 672 h
Outline: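 Compounds added to Sula liquid medium as DMSO solutions (DMSO at most 2%), incubated at 37 °C for 28 days. MIC is the lowest concentration giving visible growth inhibition. Activity was confirmed by CFU counts after subculture onto drug-free Löwenstein-Jensen solid medium.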

Mycobacterium kansasii [7] = experiment: Antimycobacterial activity against Mycobacterium kansasii CNTC 6509/96 after 14 days; format: functional; details: CNTC 6509/96, 336 h
HepG2 = experiment: Cytotoxicity against human HepG2 cells measured after overnight incubation by MTT assay; format: cell-based
Outline: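 HepG2 cells in phenol-red-free RPMI-1640 with 10% FCS, 2 mM L-glutamine and gentamycin, seeded at 5 × 10³ per well. After 24 h at 37 °C, cells were exposed overnight to compound in serum-free medium. MTT (2 mg/mL) for 4 h, formazan dissolved in DMSO, read as OD540 minus OD620. % cytotoxicity versus untreated controls; IC50 taken from dose-response curves. Two independent experiments, 4–8 parallel measurements.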

Mycobacterium avium [8] = experiment: Antimycobacterial activity against Mycobacterium avium CNTC 330/88 after 14 days; format: functional; details: CNTC 330/88, 336 h
Mycobacterium kansasii [9] = experiment: Antimycobacterial activity against Mycobacterium kansasii CNTC My 235/80 after 14 days; format: functional; details: CNTC My 235/80, 336 h
[10] = Selectivity index, ratio of IC50 for human HepG2 cells to MIC for Mycobacterium tuberculosis H37Rv ATCC 27294; format: functional
SH-SY5Y = experiment: Cytotoxicity against human SH-SY5Y cells measured after overnight incubation by MTT assay; format: cell-based
Outline: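 SH-SY5Y neuroblastoma cells in phenol-red-free DMEM with 10% FCS, 2 mM L-glutamine, gentamycin and 1% NEAA, 7.5 × 10³ per well. After 24 h at 37 °C, overnight compound exposure in serum-free medium. MTT readout (OD540 minus OD620) against untreated controls; IC50 from dose-response curves. Two independent experiments.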

[11] = Metabolic stability in rat plasma assessed as parent compound remaining after 96 hrs by HPLC analysis; format: ADME, cell-free; details: read-out: Stability
Outline: (§1)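 Compound spiked into rat plasma from DMSO stock, final 3 nmol/mL. 100 µL aliquots taken at set times and precipitated with an equal volume of acetonitrile. Gradient RP-18 HPLC (phosphate pH 2.0/acetonitrile) with fluorescence detection. Six runs: three to 48 h and three extended to 96 h. Result expressed as % parent compound remaining.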

[12] = Hydrolytic stability of the compound in aqueous buffer at pH 7.4 after 48 hrs by HPLC analysis; format: physicochemical; details: pH 7.4, 48 h
Outline: (§2)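 Compound added from DMSO stock to 100 mM buffer (phosphate at pH 3 and 7.4, acetate at pH 5), final 3 nmol/mL. Sampled at set times up to 48 h, in triplicate. Parent compound and ciprofloxacin/formylciprofloxacin quantified by isocratic RP-18 HPLC with fluorescence detection (276/442 nm). Half-life given with 95% confidence intervals.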

[13] = Hydrolytic stability of the compound in aqueous buffer assessed as half life at pH 5 after 48 hrs by HPLC analysis; format: physicochemical; outline: as §2
[14] = Metabolic stability in rat plasma assessed as parent compound remaining after 48 hrs by HPLC analysis; format: ADME, cell-free; details: read-out: Stability; outline: as §1
[15] = Hydrolytic stability of the compound in aqueous buffer assessed as half life at pH 3 after 48 hrs by HPLC analysis; format: physicochemical; outline: as §2

| SMILES | MIC (Mycobacterium avium [1]) [µM] | MIC (Mycobacterium kansasii [2]) [µM] | MIC (Mycobacterium kansasii [3]) [µM] | MIC (Mycobacterium kansasii [4]) [µM] | IC50 (PBMC) [µM] | MIC (Mycobacterium kansasii [5]) [µM] | MIC [6] [µg/mL] | MIC (Mycobacterium kansasii [7]) [µM] | IC50 (HepG2) [µM] | MIC (Mycobacterium avium [8]) [µM] | MIC (Mycobacterium kansasii [9]) [µM] | Selectivity Index [10] | IC50 (SH-SY5Y) [µM] | remaining at 96 h [11] [%] | Stability [12] | half-life [13] [h] | remaining at 48 h [14] [%] | half-life [15] [h] |
| --- | --- | --- | --- | --- | --- | --- | --- | --- | --- | --- | --- | --- | --- | --- | --- | --- | --- | --- |
| O=C(N/N=C/N1CCN(c2cc3c(cc2F)c(=O)c(C(=O)O)cn3C2CC2)CC1)c1cccc(F)c1 | 250 (≈ 124 µg/mL) | 8 (≈ 3.96 µg/mL) | 4 (≈ 1.98 µg/mL) | 4 (≈ 1.98 µg/mL) | > 305 | 4 (≈ 1.98 µg/mL) | 1 (≈ 2.02 µM) | 4 (≈ 1.98 µg/mL) | > 812 | 125 (≈ 61.9 µg/mL) | 4 (≈ 1.98 µg/mL) | 402.38 | – | – | – | – | – | – |
| O=C(N/N=C/N1CCN(c2cc3c(cc2F)c(=O)c(C(=O)O)cn3C2CC2)CC1)c1ccc(C(F)(F)F)cc1 | 62.5 (≈ 34.1 µg/mL) | 4 (≈ 2.18 µg/mL) | 1 (≈ 0.545 µg/mL) | 2 (≈ 1.09 µg/mL) | 347 | 2 (≈ 1.09 µg/mL) | 1 (≈ 1.83 µM) | 1 (≈ 0.545 µg/mL) | 347 | 32 (≈ 17.5 µg/mL) | 2 (≈ 1.09 µg/mL) | 189.21 | – | – | – | – | – | – |
| O=C(N/N=C/N1CCN(c2cc3c(cc2F)c(=O)c(C(=O)O)cn3C2CC2)CC1)c1cccc(C(F)(F)F)c1 | 250 (≈ 136 µg/mL) | 4 (≈ 2.18 µg/mL) | 1 (≈ 0.545 µg/mL) | 2 (≈ 1.09 µg/mL) | > 322 | 2 (≈ 1.09 µg/mL) | 2 (≈ 3.67 µM) | 1 (≈ 0.545 µg/mL) | > 322 | 250 (≈ 136 µg/mL) | 2 (≈ 1.09 µg/mL) | 87.79 | – | – | – | – | – | – |
| CCn1cc(C(=O)O)c(=O)c2cc(F)c(N3CCN(/C=N/NC(=O)c4cccc(F)c4)CC3)cc21 | 250 (≈ 121 µg/mL) | 62.5 (≈ 30.2 µg/mL) | 16 (≈ 7.74 µg/mL) | 32 (≈ 15.5 µg/mL) | > 393 | 16 (≈ 7.74 µg/mL) | 6 (≈ 12.4 µM) | 16 (≈ 7.74 µg/mL) | > 393 | 125 (≈ 60.4 µg/mL) | 32 (≈ 15.5 µg/mL) | 31.67 | > 430 | – | – | – | – | – |
| O=C(O)c1ccc(N/C=N/NC(=O)c2ccccc2F)cc1O | 62.5 (≈ 19.8 µg/mL) | 62.5 (≈ 19.8 µg/mL) | 32 (≈ 10.2 µg/mL) | 62.5 (≈ 19.8 µg/mL) | 1210 | 32 (≈ 10.2 µg/mL) | 2 (≈ 6.3 µM) | 62.5 (≈ 19.8 µg/mL) | 1210 | 32 (≈ 10.2 µg/mL) | 32 (≈ 10.2 µg/mL) | 192.06 | – | – | – | – | – | – |
| O=C(O)c1cn(C2CC2)c2cc(N3CCNCC3)c(F)cc2c1=O [CIPROFLOXACIN] | 62.5 (≈ 20.7 µg/mL) | 2 (≈ 0.663 µg/mL) | 1 (≈ 0.331 µg/mL) | 2 (≈ 0.663 µg/mL) | > 500 | 1 (≈ 0.331 µg/mL) | 0.5 (≈ 1.51 µM) | 1 (≈ 0.331 µg/mL) | > 500 | 62.5 (≈ 20.7 µg/mL) | 2 (≈ 0.663 µg/mL) | 333.33 | > 500 | – | – | – | – | – |
| CCn1cc(C(=O)O)c(=O)c2cc(F)c(N3CCNCC3)cc21 [NORFLOXACIN] | 250 (≈ 79.8 µg/mL) | 16 (≈ 5.11 µg/mL) | 2 (≈ 0.639 µg/mL) | 8 (≈ 2.55 µg/mL) | > 500 | 8 (≈ 2.55 µg/mL) | 5 (≈ 15.7 µM) | 8 (≈ 2.55 µg/mL) | > 500 | 125 (≈ 39.9 µg/mL) | 16 (≈ 5.11 µg/mL) | 31.85 | > 500 | – | – | – | – | – |
| CCn1cc(C(=O)O)c(=O)c2cc(F)c(N3CCN(/C=N/NC(=O)c4ccc(C(F)(F)F)cc4)CC3)cc21 | 500 (≈ 267 µg/mL) | 8 (≈ 4.27 µg/mL) | 2 (≈ 1.07 µg/mL) | 8 (≈ 4.27 µg/mL) | 262 | 2 (≈ 1.07 µg/mL) | 5 (≈ 9.37 µM) | 4 (≈ 2.13 µg/mL) | > 37.3 | 500 (≈ 267 µg/mL) | 4 (≈ 2.13 µg/mL) | 3.98 | 107 | – | – | – | – | – |
| O=C(N/N=C/N1CCN(c2cc3c(cc2F)c(=O)c(C(=O)O)cn3C2CC2)CC1)c1ccc(F)cc1 | 125 (≈ 61.9 µg/mL) | 8 (≈ 3.96 µg/mL) | 8 (≈ 3.96 µg/mL) | 16 (≈ 7.93 µg/mL) | > 763 | 4 (≈ 1.98 µg/mL) | 1 (≈ 2.02 µM) | 8 (≈ 3.96 µg/mL) | > 1280 | 62.5 (≈ 31 µg/mL) | 4 (≈ 1.98 µg/mL) | 634.29 | – | 82 | Stable | 11.8 | 87 | 2.9 |
| O=C(N/N=C/Nc1ccc(C(=O)O)c(O)c1)c1cccc(F)c1 | 62.5 (≈ 19.8 µg/mL) | 62.5 (≈ 19.8 µg/mL) | 32 (≈ 10.2 µg/mL) | 32 (≈ 10.2 µg/mL) | 934 | 32 (≈ 10.2 µg/mL) | 2 (≈ 6.3 µM) | 32 (≈ 10.2 µg/mL) | 934 | 32 (≈ 10.2 µg/mL) | 62.5 (≈ 19.8 µg/mL) | 148.25 | – | – | – | – | – | – |
